From publication PMC6863147 (Clinical cancer research : an official journal of the …, 2019)
Values joined by “and” are separate entries in the source; they are usually repeats but may differ in a detail not shown here. Equal values may be shown once.

Tests used:
[1] = tested on: recurrent RB-positive glioblastoma; details: 22 patients; cited from earlier work
[2] = tested on: proliferative marker MIB-1; experiment: tumor pharmacodynamics, MIB-1 immunohistochemistry; type: in vivo, human; details: vs archival tissue, P = 0.039
Outline: (§1)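 Patients took 900 mg/d oral for 5 days, with resection 2, 8 or 24 h after the last dose. Surgical FFPE tissue and matched archival tissue from the initial resection were stained together on an automated platform, with positive and no-primary controls. Antibodies: pRB 1:400, pFOXM1 1:200, MIB-1 1:100, cleaved caspase-3 1:300. Nuclear % positive cells were compared by paired t-test on log values (two-sided 5%), also after normalising to the untreated historical-control median, overall and per arm.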

[3] = tested on: p4EBP1; experiment: longitudinal tissue analysis, p4EBP1 immunohistochemistry; type: in vivo, human; details: 3 patients
[4] = safety and tolerability in glioblastoma patients; details: human, in vivo
[5] = tested on: pS6; experiment: longitudinal tissue analysis, pS6 immunohistochemistry; type: in vivo, human; details: 3 patients
Outline: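 Samples were from expansion-cohort patients (600 mg daily, 21 days on/7 off) re-resected at recurrence. Enhancing tumor was collected. Archival, Phase 0 surgical and post-treatment FFPE tissue was immunostained on an automated platform (anti-pS6 1:100). The software nuclear function quantified % positive cells.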

[6] = plasma pharmacokinetics in recurrent glioblastoma patients; type: in vivo, human
Outline: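 Patients took 900 mg oral daily. Blood was drawn before dosing and 0.5, 1, 2, 4, 6, 8 and 24 h after the fourth dose. Plasma was held at −80 °C. Totals were measured by validated LC-MS/MS, and unbound levels as total × fraction unbound (equilibrium dialysis). Noncompartmental analysis gave Cmax, Tmax, AUCτ and CL/F (dose/AUCτ), summarised as mean, median, range and coefficient of variation.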

[7] = tested on: recurrent glioblastoma; experiment: pharmacokinetic/pharmacodynamic-guided expansion cohort, clinical response; type: in vivo, human
[8] = type: in vivo, human
[9] = tested on: phosphorylation of FOXM1 (pFOXM1); experiment: tumor pharmacodynamics, pFOXM1 immunohistochemistry; type: in vivo, human; details: P = 0.142, primarily at 8-hour postdose
Outline: as §1

[10] = tested on: CDK4/6; details: read-out: in vitro IC50 for inhibition of CDK4/6 kinase activity; cited from earlier work
[11] = tested on: apoptotic marker cleaved caspase-3; experiment: tumor pharmacodynamics, cleaved caspase-3 immunohistochemistry; type: in vivo, human; details: P = 0.19
Outline: as §1

[12] = tested on: phosphorylation of RB (pRB); experiment: tumor pharmacodynamics, pRB immunohistochemistry; type: in vivo, human
Outline: as §1

[13] = 2 to 24 hours after fifth 900 mg dose
[14] = human, non-enhancing tumor region, oral, 900 mg

## CC(=O)c1c(C)c2cnc(Nc3ccc(N4CCNCC4)cn3)nc2n(C2CCCC2)c1=O [Palbociclib]
[1]
  clinical efficacy in terms of prolonging PFS: limited clinical efficacy

## CN(C)C(=O)c1cc2cnc(Nc3ccc(N4CCNCC4)cn3)nc2n1C1CCCC1 [ribociclib, Ribociclib]
[2]
  MIB-1 change after Phase 0 exposure: significantly reduced
[3]; matched Phase 0 samples
  p4EBP1 positive cells: 2.8%
[3]; post-treatment specimens
  p4EBP1 positive cells: 31.2%
[4]
  maximum tolerated dose: 900 mg daily
[5]; matched Phase 0 samples
  pS6 positive cells: 21.3%
[5]; post-treatment specimens
  pS6 positive cells: 36.7%
[6]; human, plasma, po, 900 mg
  half-life: 13.5 h
[6]; inter-individual, among 12 patients
  coefficient variation in drug exposure (Cmax, Ctrough, AUC0-24h): about 50%
[6]; steady-state, 900 mg daily
  fluctuation of unbound plasma concentration, trough to peak: 3.4 fold
  unbound plasma concentration, mean peak level: 440 nM
  unbound plasma concentration, mean trough level: 130 nM
[7]; 6 of 8 patients with histologically evident recurrence
  Phase 0 responders based on pharmacokinetic and pharmacodynamic results: 75%
[7]; expansion cohort, 6 patients
  PFS6: 16.7%
  median OS: 7.8 months
[7]; expansion cohort, 6 patients, 600 mg daily 21 days on/7 days off
  median PFS: 9.7 weeks
[7]; recurrent glioblastoma
  clinical efficacy of monotherapy: limited clinical efficacy
[8]; [13]
  mean unbound concentration in enhancing tumor region: 2.152 µmol/kg and 2.152 ± 1.559 µmol/kg
  mean unbound concentration in non-enhancing tumor region: 0.560 µmol/kg and 0.560 ± 0.364 µmol/kg
[8]; [14]
  concentration at 2 h: 510 nM
  concentration at 8 h: 600 nM
  concentration at 24 h: 350 nM
[9]
  pFOXM1 levels after normalization with historical control samples: downward trend
[10]
  IC50: 40 nM
[11]
  cleaved caspase-3 change after Phase 0 exposure: trended towards a concomitant increase
[12]; 9 of 12 Phase 0 patients, vs matched archival tissue
  patients with > 20% decrease in pRB levels: 75%
[12]; 12 treated patients, 900 mg/d for 5 days
  average decrease in pRB levels: 50%
[12]; Phase 0 operation specimens, 3 re-resected patients
  pRB positive cells: 7.4%
[12]; post-treatment (recurrence after monotherapy), 3 patients
  pRB positive cells: 19.96%
